# Bioassay records (PubChem)
# The list is not random: actives were taken first. Their share in the collection is about 1.2%.
# proCasp3 act – activators of human procaspase-3; recombinant procaspase-3 D3A, Ac-DEVD-pNA absorbance 405 nm; activation, % at 8.5 µM; 330,000 compounds, 0.11% hits; AID 463141;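 active = activation above the mean of all tested compounds plus 3 SD, cut at about 21% in these data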;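 note: 0% = DMSO alone and 100% = DMSO wells spiked with extra 5 µM PC-3 D3A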
# Target sequence (P42574 whole entry D9A/D28A/D175A): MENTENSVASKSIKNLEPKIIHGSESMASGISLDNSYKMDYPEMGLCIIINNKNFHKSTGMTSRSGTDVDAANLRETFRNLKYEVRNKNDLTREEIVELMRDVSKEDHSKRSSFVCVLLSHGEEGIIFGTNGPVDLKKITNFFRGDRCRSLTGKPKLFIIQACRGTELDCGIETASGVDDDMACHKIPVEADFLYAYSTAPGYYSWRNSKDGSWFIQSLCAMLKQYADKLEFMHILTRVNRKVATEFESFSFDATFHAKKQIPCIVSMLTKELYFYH
#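 Assay system – Procaspase-3 D3A mutant · Benchmarks – DMSO low control, extra-enzyme high control · Technique – 405 nm absorbance of p-nitroaniline, reads at 0 and 120 min · Doses – 8.5 µM nominal · Measure – % activation between DMSO and enzyme-spiked controls · Also added – Ac-DEVD-pNA chromogenic peptide substrate · Schedule – 1 h compound preincubation, 2 h substrate hydrolysis at 25 °C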
# procasp7 counter – activates human procaspase-7, counter-screen for procaspase-3 activators | recombinant procaspase-7, Ac-DEVD-pNA absorbance 405 nm; D23A/D198A/D206A triple mutant, cannot self-cleave; scale: DMSO 0, 5 µM enzyme 100 | activation, % at 8.5 µM | 330,000 compounds, 0.093% hits | AID 463210;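 active = percent activation above the screen-wide mean plus 3 SD, cut at about 25% in these data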
# Target sequence (P55210 whole entry D23A/D198A/D206A): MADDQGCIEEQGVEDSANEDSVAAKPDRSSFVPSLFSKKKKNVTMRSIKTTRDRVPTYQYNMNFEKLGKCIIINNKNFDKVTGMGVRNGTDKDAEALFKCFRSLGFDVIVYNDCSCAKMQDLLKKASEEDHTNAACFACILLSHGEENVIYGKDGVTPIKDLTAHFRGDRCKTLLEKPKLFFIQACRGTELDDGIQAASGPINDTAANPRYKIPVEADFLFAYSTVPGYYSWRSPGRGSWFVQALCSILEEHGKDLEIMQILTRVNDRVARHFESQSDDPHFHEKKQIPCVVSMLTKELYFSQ
#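 Replicates: singlicate. Assay system: Procaspase-7 triple mutant (PC-7 D3A). Signal: 405 nm absorbance of p-nitroaniline. Times: 1 h preincubation, 2 h reaction. Buffer or medium: Zinc-free HEPES pH 7.4 with 300 mM NaCl, 0.01% Triton X-100. Also added: DEVD-pNA substrate. Benchmarks: DMSO wells as 0%, DMSO with 5 µM added PC-7 as 100%.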
# IDE cell inh – inhibits human insulin-degrading enzyme in HEK cells. 320,000 compounds, 0.41% hits. inhibition, % at 5.59 µM. FAbetaB cleavage, fluorescence polarization. AID 434962. P14735;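 active = percent inhibition above the average of all tested compounds plus 3 SD, set per screening campaign, cut at about 16% in these data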;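 note: IDE supplied by intact live HEK cells; FP after avidin binding of uncleaved biotin substrate so inhibition keeps polarization high; 0% = DMSO wells and 100% = 60 µM reference IDE inhibitor Ii1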
# TPT1 inhibitor – blocks Candida albicans tRNA 2'-phosphotransferase; recombinant caTPT1, FP RNA substrate dephosphorylation; inhibition, % at 5 µM; 300,000 compounds, 0.81% hits; AID 1962;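 active = inhibition above the mean of all tested compounds plus 3 SD, set per screening campaign, cut at about 24% in these data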;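 note: plate controls were DMSO alone for no effect and ferristatin control at 100 nM for full effect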
# IDE act – IDE (human) activation, cell-based | P14735 | HEK cells, FAbeta-B cleavage, fluorescence polarization; 0% vehicle, 100% cell-free pure enzyme wells | 340,000 compounds, 0.073% hits | activation, % at 5.96 µM;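 active = activation above the mean of all tested compounds plus 3 SD, set per screening campaign, cut at about 17% in these data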
# IDE cell inh cf – cellular human IDE inhibition, confirmation | inhibition, % at 5.59 µM | HEK cells, FAbetaB cleavage, fluorescence polarization | AID 435028 | shares compounds with IDE cell inh | 1,200 compounds, 51% hits;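 active = mean inhibition across triplicate wells above the cutoff set by the earlier primary insulin-degrading enzyme screen, cut at about 16% in these data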;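 note: 0% = DMSO wells and 100% = 60 µM reference IDE inhibitor Ii1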
# HEK cytotox – HEK cell cytotoxicity, counter-screen for IDE inhibitors; HEK293 cytotoxicity, ATP luminescence; inhibition, % at 5.59 µM; shares compounds with IDE cell inh; AID 449730; 1,200 compounds, 28% hits; in the data active = inhibition above about 22%;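 note: 0% = vehicle wells and 100% = reference cytotoxic drug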
# * hit, by the source's call; · = no result given.
SMILES,proCasp3 act,procasp7 counter,IDE cell inh,TPT1 inhibitor,IDE act,IDE cell inh cf,HEK cytotox
COc1ccc(N2CCN(c3nc4c(c(=O)n(C)c(=O)n4C)n3Cc3ccccc3)CC2)cc1,5,0,20*,-1,-3,5,20
COc1ccc(N2C(=O)/C(=C\c3ccco3)N=C2SCC(=O)NC(C)C)cc1Cl,-4,-5,-5,11,2,·,·
C=CCOc1ccccc1CN(C(=O)CCl)c1ccc2c(c1)OCO2,0,-1,-5,3,2,·,·
Cc1nc2ccc(NC(=O)c3ccc(Cl)c(S(=O)(=O)N(C)c4ccccc4)c3)cc2s1,-1,12,26*,0,-6,3,54*
CC[n+]1c(/C=C/N(C)c2ccccc2)n(-c2ccccc2)c2ccc(-c3nc4ccccc4s3)cc21,-79,-33,57*,9,-29,22*,118*
CNc1oc(-c2cccs2)nc1C#N,-2,8,2,-4,4,·,·
O=C(CC1OC(=O)c2ccccc21)Nc1cc(Cl)ccc1N1CCCC1 (stereo not drawn),0,-4,-1,4,0,·,·
CN1CC=C2C(C#N)=C(N)C(C#N)(C#N)[C@H](c3cccc(Cl)c3)C2C1 (stereo partly drawn),-1,3,2,-47,-4,·,·
COc1cc(/C=C2\SC(=S)N(NC(=O)c3ccccc3OC)C2=O)ccc1O,·,·,·,·,-68,·,·
COc1ccc2[nH]c3c(NCc4ccco4)ncnc3c2c1,-12,-9,38*,2,·,18*,15
CCN1C(=O)C(CC(=O)Nc2ccc(C)cc2C)Nc2cc(S(=O)(=O)N(C)C)ccc21 (stereo not drawn),-11,-4,-2,4,3,·,·
CC1CCN(C(=O)Cn2cnc3c2c(=O)n(C)c(=O)n3C)c2ccccc2S1 (stereo not drawn),0,8,4,5,5,·,·
CNc1c(NC(=O)c2ccc3c(c2)OCO3)c(=O)oc2ccccc12,-3,-5,2,-2,6,·,·
CCCN(CC(=O)Nc1ccc(F)c(F)c1F)C(=O)CN1C(=O)NC2(CCCCC2)C1=O,·,·,·,·,6,·,·
CCN(CC)c1ccc(/C=C(\C#N)C(N)=O)cc1,·,·,·,·,-2,·,·
COc1cc(/C=C2\SC(=S)N(CC(=O)O)C2=O)ccc1OC(=O)c1ccco1,-6,-15,24*,5,-31,107*,5
O=S(=O)(Nc1ncccn1)c1ccc(NC(=S)N2CCN(Cc3ccc(F)cc3Cl)CC2)cc1,0,-10,4,-3,3,·,·
CCc1nnc(/N=C/c2c(O)n(-c3ccc(Cl)cn3)c(=O)c3ccccc23)s1,-2,-18,17*,-4,5,7,10
Fc1cccc(C[n+]2csc3ccccc32)c1,-11,-29,22*,2,-38,11,12
Cc1ccc(NC(=O)CCCCCC2NC(=O)NC2C)cc1 (stereo not drawn),2,8,5,-1,-13,·,·
O=C(O)c1ccc2c(=O)n3c(nc2c1)/C(=C/c1cccc(Cl)c1Cl)CCCC3,5,8,18*,-3,1,3,1
O=C(c1ccco1)N1CCN(C(=O)c2cccc3c2C(=O)N(Cc2cccnc2)C3)CC1,9,-2,3,-4,4,·,·
CCOc1ccccc1NS(=O)(=O)c1cn(C)c(=O)n(C)c1=O,1,0,6,0,·,·,·
Cc1ccc(NS(=O)(=O)c2c(C)[nH]c(C)c2C(=O)N2CCCC2)cc1Cl,1,6,1,-3,4,·,·
COc1cc(/C=C2/SC(=Nc3ccc(O)cc3)NC2=O)ccc1O,-12,-8,35*,20,-41,60*,59*
SMILES,proCasp3 act,procasp7 counter,IDE cell inh,TPT1 inhibitor,IDE act,IDE cell inh cf,HEK cytotox
Fc1ccc(COc2ccccc2-c2ccnc3ncnn23)cc1,2,-4,3,1,-2,·,·
CCN(CC)c1ccc2cc(-c3nc4ccccc4[nH]3)c(=O)oc2c1,-26,-3,39*,-7,25*,26*,50*
CCN(CC(=O)Nc1c(F)cccc1F)C(=O)c1ccc(N2C(=O)c3ccccc3C2=O)cc1,0,12,-2,3,2,·,·
Cc1cccc(OCC(=O)NCC(=O)N/N=C/c2c(C)[nH]c3ccccc23)c1,-5,-7,16*,0,0,0,17
CC1=CC(C)(C)Nc2ccc(OC(=O)CN3C(=O)c4ccccc4C3=O)cc21,-15,-16,19*,5,-3,41*,123*
COc1cc(/C=C(\C#N)C(=O)NCc2cccs2)ccc1O,-12,3,34*,11,-41,45*,9
CC(=O)Nc1cc(N=Cc2ccc(O)cc2O)c(Cl)cc1Cl,11,0,18*,-4,-55,32*,11
CC(=O)N/C(=C\c1ccccc1)C(=O)OCC(=O)NC(C)C12CC3CC(CC(C3)C1)C2 (stereo not drawn),-4,1,17*,0,-1,-5,15
C/C(=N/NC(=O)c1cc(C)[nH]n1)c1ccncc1,0,10,0,-1,6,·,·
CCc1cccc(NC(=O)CCCCCC2NC(=O)NC2C)c1 (stereo not drawn),2,1,22*,-2,-17,14,11
CC1CCN(CCc2nc3cc(NC(=O)NC4CCCCC4)ccc3n2C)CC1,10,-1,19*,-2,-18,3,11
Cc1ccc(N=C2NC(=O)/C(=C/C=C/c3ccco3)S2)cc1,-12,-18,-2,17,3,·,·
Cc1ccc(C(C)C)cc1OCCn1cncn1,2,-13,3,0,6,·,·
COc1ccc(C(=O)/C=C/c2cc(OC)c(O)c(OC)c2)c(F)c1,-9,-14,52*,6,-58,87*,43*
CCCCCN(C(=O)CCC(=O)OCC(=O)c1ccc(C(C)CC)cc1)c1c(N)n(CCCC)c(=O)[nH]c1=O (stereo not drawn),-2,4,17*,2,-4,10,13
CCOc1ccc2[nH]c3c(N4CCN(c5ccccn5)CC4)ncnc3c2c1,-19,-9,25*,-3,-30,7,26*
Cc1ccc(C2C=C(c3ccccc3OC(F)F)Nc3ncnn32)cc1 (stereo not drawn),-4,-5,9,1,0,·,·
CC(=O)N1c2ccc(S(=O)(=O)N3CCC(C(=O)N4CCN(c5ccc(Cl)cc5)CC4)CC3)cc2CC1C (stereo not drawn),-4,-2,20*,-2,-22,10,38*
S=C(Nc1ccccc1)Nc1nc2ccccc2n1CCOc1ccc(Br)cc1,0,-7,26*,-1,-11,9,10
COc1ccc(NC(=O)c2sc3nc(-c4cccnc4)ccc3c2N)cc1OC,-4,2,19*,20,-4,13,18
